An excerpt weighted towards active compounds, which were near 4.6% of everything screened.
STAT1 act: STAT1 signaling activators, primary screen, cell-based, HTS, luciferase reporter; 2.6% of 200,000 active; NIH 3T3 STAT1-luciferase reporter, IFN-gamma, luminescence; 100% = IFN-gamma alone, no compound; activation (% of control), % at 5.5 µM;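 active means activation above the screen-wide mean activation plus 3 SD, cut at about 130% in these data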
NF-kB neuron act: activators of NF-kB expression in neurons, primary screen, cell-based, HTS; fold change at 12.5 µM; 1.6% of 190,000 active; AID 1239, 2008; human neuronal cells, NF-kB reporter expression; hits give high values; in the data active means fold change above about 3.3
Wee1 degr inh: Wee1 degradation inhibitors, primary screen, cell-based, HeLa, Wee1K328M-luciferase, luminescence; HeLa Luc-Wee1K328M stability; 100% = proteasome inhibitor MG132 effect; reporter increase, % at 5 µM; 1.2% of 220,000 active;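 active means activation above the mean of all tested compounds plus 3 SD, set per screening run, cut at about 8.8% in these data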;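 further: cells exposed to compound for 20 h before luminescence read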
p97 ATPase inh: inhibitors of human p97 ATPase, primary screen, biochemical; inhibition, % at 8 µM; recombinant p97 ATPase, Kinase-Glo ATP luminescence, 3 h; AID 1481, 2009; Transitional endoplasmic reticulum ATPase (Homo sapiens), P55072; 0.42% of 220,000 active; in the data active means inhibition above about 15%
APP 5'UTR act: activators of APP 5'UTR luciferase reporter, primary screen, SH-SY5Y cells; SH-SY5Y APP 5'UTR luciferase reporter, luminescence; zero percent = DMSO vehicle wells; activation, % at 2 µM; 1% of 190,000 active;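 active means activation above a set limit, based on mean plus 3 SD of controls, cut at about 140% in these data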
Mdm2 ligase inh: MDM2-luciferase reporter signal enhancers, primary screen, MDM2 E3 ligase inhibitor project, cell-based, luminescence, 1536-well. E3 ubiquitin-protein ligase Mdm2 (Homo sapiens), Q00987. cell-based MDM2 ubiquitination luciferase reporter, 2 h; 0 = plate control, 100 = twice control, blank-subtracted. AID 1230, 2008. signal enhancement, % at 5 µM. 0.11% of 210,000 active;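 active means signal enhancement of 30% or more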;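 further: luminescence tracks abundance of the self-degrading MDM2-luciferase fusion protein; higher signal means inhibition of MDM2 E3 ligase activity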
Target sequence (Q00987 whole entry, looked up, the tested form may be a part): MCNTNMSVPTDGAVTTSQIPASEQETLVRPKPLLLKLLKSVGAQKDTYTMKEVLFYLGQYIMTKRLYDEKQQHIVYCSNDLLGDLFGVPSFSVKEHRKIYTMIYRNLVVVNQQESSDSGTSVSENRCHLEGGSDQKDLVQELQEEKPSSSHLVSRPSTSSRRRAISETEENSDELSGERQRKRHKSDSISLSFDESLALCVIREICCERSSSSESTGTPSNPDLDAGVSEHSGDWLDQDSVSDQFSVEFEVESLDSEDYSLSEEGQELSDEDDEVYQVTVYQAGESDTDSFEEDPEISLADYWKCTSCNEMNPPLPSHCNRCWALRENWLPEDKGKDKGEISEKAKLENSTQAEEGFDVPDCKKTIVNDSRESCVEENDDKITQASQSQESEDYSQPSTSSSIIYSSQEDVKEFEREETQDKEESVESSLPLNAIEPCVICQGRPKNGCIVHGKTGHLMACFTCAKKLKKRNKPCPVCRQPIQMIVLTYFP
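System: stable MDM2–luciferase fusion reporter cells / Input: 2000 cells seeded into each well / Schedule: 4 h settle plus 2 h compound, 37 °C / Compound: single-point 5 µM / Buffer or medium: cells held in DMEM / Benchmarks: control and blank well means / Evaluation: percent signal gain over controls, blank-subtracted / Measured by: luciferase luminescence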
Of the large screens only hits and unclear results are named; the others gave an inactive call.

CCc1ccccc1Nc1nc(N)nc(COC(=O)c2cccn2C)n1	none
Cc1ccsc1C(=O)OCc1csc(-c2ccccc2)n1	NF-kB neuron act 9.41, APP 5'UTR act 195.3
Cc1ccc(Nc2nc3c(c(=O)[nH]2)CCCC3)cc1	none (no result: Mdm2 ligase inh)
CCCC1(C)NC(=O)c2ccccc2O1 (centres undefined)	none
COc1ccc(-c2cc(COc3ccccc3)on2)cc1	STAT1 act 140.1
Cc1ccc2oc(-c3cccc(NC(=O)Cc4cccs4)c3)nc2c1	none
CC(C)Cn1c(=O)c(C(=O)N/N=C/c2cccc(F)c2)c(O)c2ccccc21	none
COc1ccc(Nc2nc(-c3sc(NC(C)=O)nc3C)cs2)cc1	none
O=C1/C(=C\c2ccco2)SC(=S)N1c1ccc(O)cc1	none
O=C(/C=C/Nc1ccc(F)cc1F)c1ccco1	NF-kB neuron act 4.9, APP 5'UTR act 152
O=C(CSc1nccc(=O)[nH]1)Nc1cccc(S(=O)(=O)N2CCOCC2)c1	none
Cc1ccc(C(=O)O/N=C2\CCCc3ccccc32)cc1	STAT1 act 135
O=C(NC1CCCC1)c1cc2c(ccc3ccccc32)o1	STAT1 act 137.2, NF-kB neuron act 3.37
Cc1ccccc1C(=O)Nn1cnc2ccccc2c1=O	none
CN1C=CC(=CC=C2C=CC(=O)C=C2)C=C1	none (no result: STAT1 act, NF-kB neuron act, APP 5'UTR act)
Nc1nncn1C(=O)c1cccs1	none
O=C(N/N=C/c1coc2ccccc2c1=O)c1cn(-c2ccccc2)nc1-c1ccccc1	Wee1 degr inh 10.0
COc1cc(C2C(C#N)=C(N)OC3=C2C(=O)CC(C)(C)C3)cc([N+](=O)[O-])c1O (centres undefined)	Wee1 degr inh 9.7 (no result: STAT1 act, NF-kB neuron act, APP 5'UTR act)
O=C(Cc1ccccc1[N+](=O)[O-])NCc1ccc(Cl)cc1	none
O=C(CSc1nnc(NC2CCCCC2)s1)Nc1ccc2c(c1)C(=O)c1ccccc1C2=O	STAT1 act 139
Cc1cc(C(=O)CSc2nnnn2C)c(C)n1-c1cccc(F)c1	STAT1 act 131, NF-kB neuron act 4.8
N=c1n(CC(=O)c2cccs2)c2ccccc2n1Cc1ccccc1	none (no result: STAT1 act, NF-kB neuron act, APP 5'UTR act)
COc1ccc(-c2nc(C#N)c(NCc3ccco3)o2)cc1	NF-kB neuron act 3.56
Cc1ncc([N+](=O)[O-])n1CC(=O)NCCc1ccccc1	none
Cc1cc(=O)[nH]c(SCc2cccc3cccnc23)n1	Wee1 degr inh 11
CCOC(=O)C(=O)c1cn(C2OCC(OC(C)=O)C(OC(C)=O)C2OC(C)=O)c2ccccc12 (centres undefined)	none
O=C(Nc1ccc2c(c1)OCO2)C1CCCN(c2nc3ccccc3s2)C1 (centres undefined)	STAT1 act 129
Cc1cc(C(=O)N/N=C/c2ccc[nH]2)n[nH]1	NF-kB neuron act 4.4
CCCCc1nnc(NC(=O)C=C(C)C)s1	none
CCCN=Cc1sc2ccc(OCC)cc2c1O	STAT1 act 130
N#C/C(=C(/O)c1ccco1)c1nc2ccccc2s1	none
CC(C)C(NC(=O)c1ccc(F)cc1)C(=O)OCC(=O)N1CC(=O)Nc2ccccc21 (centres undefined)	none
O=c1c(Cc2ccc(F)cc2)c(O)ccn1CCCN1CCOCC1	none
CSc1nc2sc3c(c2c2nncn12)CCC3	none
ClCC1=Nc2cccc3cccc(c23)N1	p97 ATPase inh 15 (no result: STAT1 act, NF-kB neuron act, APP 5'UTR act, Mdm2 ligase inh)
Cc1ccccc1Oc1ccc(Oc2ccccc2C)nn1	STAT1 act 130.7
COc1ccc(N(C(C)C(=O)Nc2cccnc2)S(C)(=O)=O)cc1 (centres undefined)	STAT1 act 130
Cc1nnc(C)c2c(C)n(-c3ccccc3N)c(C)c12	none
CCOc1ccc(C(C(=O)NC2CCCC2)N(CCCO)C(=O)c2ccc(-c3ccccc3)[nH]2)cc1 (centres undefined)	none
O=C(Cc1ccccc1)Nc1ccc(N2CCCCC2)cc1	STAT1 act 130.3, NF-kB neuron act 4.93, APP 5'UTR act 184.8
Oc1nc(Nc2cccc(Cl)c2)sc1/C=C1\C=Nc2ccccc21	none
Fc1ccccc1CSc1nc2ccccc2[nH]1	STAT1 act 136, NF-kB neuron act 10, APP 5'UTR act 198
COc1cc(CNCc2c[nH]c3ccccc23)cc(OC)c1	none
Cc1ccc(CC2CC(=O)N(Cc3ccco3)C2=O)cc1 (centres undefined)	STAT1 act 142.2, NF-kB neuron act 4.3
O=[N+]([O-])c1ccc(C2CN=C(Nc3ccccc3)S2)cc1 (centres undefined)	none
CC(=O)C1=C(O)C(=O)N(c2ccc(Br)cn2)C1c1ccc(Br)cc1 (centres undefined)	Wee1 degr inh 10 (no result: STAT1 act, NF-kB neuron act, APP 5'UTR act)
Cc1ccsc1/C=N/Nc1ncc(Cl)cc1Cl	STAT1 act 140 (no result: APP 5'UTR act)
O=C1C(=Cc2cccs2)C(=O)c2ccccc21	none
S=C(c1ccc(-c2ccc(Cl)cc2Cl)o1)N1CCCC1	none (no result: STAT1 act, NF-kB neuron act, APP 5'UTR act)
Cc1ccc(C(=O)Nc2nc3ccccc3n2CCN2CCCC2)cc1	STAT1 act 141
COc1ccccc1N1CCN(C(c2ccc(C)cc2)c2nnnn2C(C)C)CC1 (centres undefined)	Mdm2 ligase inh 38
CC1(C)NC(=O)N(CCOc2ccc([N+](=O)[O-])cc2)C1=O	Wee1 degr inh 9.6
O/N=C/c1cn(-c2ccccc2)nc1-c1ccc2c(c1)OCCO2	none
N/C(=N\OC(=O)COc1ccc2ccccc2c1)c1ccccn1	none
c1ccc(NC2=Nc3cccc4cccc2c34)cc1	none
O=C1NCCn2ccc(=O)cc21	Wee1 degr inh 13 (no result: STAT1 act, NF-kB neuron act, APP 5'UTR act)
O=C(/C=C/c1ccc([N+](=O)[O-])cc1)Nc1ncc([N+](=O)[O-])s1	STAT1 act 146.6, Wee1 degr inh 22.4, APP 5'UTR act 221.3
CCn1c(=O)c2cc(C(=O)NC(C)C)sc2c2ccccc21	p97 ATPase inh 15 (no result: STAT1 act, NF-kB neuron act, APP 5'UTR act)
CCOC(=O)c1ccc(NC(=O)Nc2cc(C)cc(C)n2)cc1	none
O=C(CC(Nc1ccccc1)c1ccccc1)C1CC1 (centres undefined)	none (no result: STAT1 act, NF-kB neuron act, APP 5'UTR act)
Cc1ccc2[nH]c3c(c2c1)CCC3=O	none
O=C(/C=C/c1ccccc1)Nc1ccc(Br)cn1	STAT1 act 142
O=C(COc1ccccc1)Nc1nc2ccccc2[nH]1	STAT1 act 129
CCCC(=Nc1ccc(N)cc1)C1=C(O)C(C(=O)OC)C(C)(C)CC1=O (centres undefined)	p97 ATPase inh 15
CN(C(=O)Nc1ccc(Cl)cc1Cl)C1CCCC1	STAT1 act 135
Cc1cccc(S(=O)(=O)NC(Cc2c[nH]c3ccccc23)C(=O)O)c1 (centres undefined)	none (no result: Mdm2 ligase inh)
Brc1c(CSc2nc3ccccc3s2)nc2ncccn12	STAT1 act 133, NF-kB neuron act 4.5

From PubChem
